Assay results taken from ChEMBL document CHEMBL1221390, “Withaferin A, a cytotoxic steroid from Vassobia breviflora, induces apoptosis in human head and neck squamous cell carcinoma” (J Nat Prod, 2010).
Calls of active or inactive are those of the source. No cut-off for these calls is given here.

Experiments:
[1] = molecular target: RAC-alpha serine/threonine-protein kinase (Homo sapiens) (UniProt P31749); test: Inhibition of Akt in human MDA1986 cells assessed as decrease in total protein level at 0.1 to 5 uM after 24 hrs by Western blot analysis; format: cell-based
In short: (§1)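 Increasing concentrations for 24 h. NP-40 lysates (with NaF and orthovanadate) cleared at 14,000 × g, equal protein separated by SDS-PAGE and blotted. Probed for phospho-Akt (Ser473), total Akt, phospho-ERK1/2 and total ERK; β-actin loading control. Primary antibody overnight at 4 °C, HRP secondary 1 h.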

[2] = molecular target: RAC-alpha serine/threonine-protein kinase (Homo sapiens) (UniProt P31749); test: Inhibition of Akt in human JMAR cells assessed as decrease in total protein level at 0.1 to 5 uM after 24 hrs by Western blot analysis; format: cell-based; in short: as §1
[3] = molecular target: RAC-alpha serine/threonine-protein kinase (Homo sapiens) (UniProt P31749); test: Inhibition of Akt in human UM-SCC2 cells assessed as decrease in total protein level at 0.1 to 5 uM after 24 hrs by Western blot analysis; format: cell-based; in short: as §1
[4] = molecular target: RAC-alpha serine/threonine-protein kinase (Homo sapiens) (UniProt P31749); test: Inhibition of Akt in human JHU011 cells assessed as decrease in total protein level at 0.1 to 5 uM after 24 hrs by Western blot analysis; format: cell-based; in short: as §1
[5] = molecular target: T1, Mitogen-activated protein kinase; ERK1/ERK2 (Homo sapiens) (UniProt P27361+P28482); test: Inhibition of ERK1/2 phosphorylation in human JHU011 cells at 0.1 to 5 uM after 24 hrs by Western blot analysis; format: cell-based; in short: as §1
[6] = molecular target: T1, Mitogen-activated protein kinase; ERK1/ERK2 (Homo sapiens); test: Inhibition of ERK1/2 phosphorylation in human JMAR cells at 0.1 to 5 uM after 24 hrs by Western blot analysis; format: cell-based; in short: as §1
[7] = molecular target: T1, Mitogen-activated protein kinase; ERK1/ERK2 (Homo sapiens); test: Inhibition of ERK1/2 phosphorylation in human MDA1986 cells at 0.1 to 5 uM after 24 hrs by Western blot analysis; format: cell-based; in short: as §1
[8] = molecular target: T1, Mitogen-activated protein kinase; ERK1/ERK2 (Homo sapiens); test: Inhibition of ERK1/2 phosphorylation in human UM-SCC2 cells at 0.1 to 5 uM after 24 hrs by Western blot analysis; format: cell-based; in short: as §1
[9] = molecular target: T1, Mitogen-activated protein kinase; ERK1/ERK2 (Homo sapiens); test: Inhibition of ERK1/2 phosphorylation in human JHU011 cells assessed as effect on total protein level at 0.1 to 5 uM after 24 hrs by Western blot analysis; format: cell-based; in short: as §1
[10] = molecular target: T1, Mitogen-activated protein kinase; ERK1/ERK2 (Homo sapiens); test: Inhibition of ERK1/2 phosphorylation in human UM-SCC2 cells assessed as effect on total protein level at 0.1 to 5 uM after 24 hrs by Western blot analysis; format: cell-based; in short: as §1
[11] = molecular target: T1, Mitogen-activated protein kinase; ERK1/ERK2 (Homo sapiens); test: Inhibition of ERK1/2 phosphorylation in human JMAR cells assessed as effect on total protein level at 0.1 to 5 uM after 24 hrs by Western blot analysis; format: cell-based; in short: as §1
[12] = molecular target: T1, Mitogen-activated protein kinase; ERK1/ERK2 (Homo sapiens); test: Inhibition of ERK1/2 phosphorylation in human MDA1986 cells assessed as effect on total protein level at 0.1 to 5 uM after 24 hrs by Western blot analysis; format: cell-based; in short: as §1
Homo sapiens [13] = species on record: Homo sapiens; test: Induction of apoptosis in human MDA1986 cells assessed as increase in early apoptotic cells at 5 uM after 24 hrs by FITC-conjugated annexin V and propidium iodide staining-based flow cytometry; format: functional, cell-based
In short: (§2)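 Cells given 5.0 μM for 24 h, harvested, and co-stained at 1×10⁶ cells/mL with annexin V-FITC and PI. Annexin binding buffer added before flow cytometry. Annexin V only scored as early apoptosis, annexin V+PI as late apoptosis, PI only as necrosis. Triplicate; t-test.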

Homo sapiens [14] = species on record: Homo sapiens; test: Induction of apoptosis in human MDA1986 cells assessed as increase in late apoptotic cells at 5 uM after 24 hrs by FITC-conjugated annexin V and propidium iodide staining-based flow cytometry; format: functional, cell-based; in short: as §2
MDA1986 = test: Induction of apoptosis in human MDA1986 cells assessed as increase in non-viable necrotic cells at 5 uM after 24 hrs by FITC-conjugated annexin V and propidium iodide staining-based flow cytometry; format: functional, cell-based; in short: as §2
[15] = Cytotoxicity against human UM-SCC2 cells after 72 hrs by MTS assay; format: functional, cell-based; settings: UM-SCC2, 72 h
In short: (§3)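 Seeded at 2×10³ cells/well, left 24 h, then exposed to serial dilutions in medium (from DMSO stock; vehicle controls <0.1% DMSO v/v) for 72 h. MTS added, 3 h at 37 °C, 5% CO₂, absorbance 490 nm. Viability expressed relative to medium-only control; IC50 read from viability–concentration curves. Triplicate; cisplatin positive control.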

[16] = Cytotoxicity against human MDA1986 cells after 72 hrs by MTS assay; format: functional, cell-based; settings: MDA1986, 72 h
In short: (§4)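 Cells seeded at 2×10³ per well, grown 24 h, then given serial concentrations (DMSO stock diluted in medium; vehicle controls <0.1% v/v DMSO) for 72 h. MTS added, 3 h at 37 °C, 5% CO₂, absorbance at 490 nm. Viability as fraction of medium-only control; IC50 from viability–concentration curves; triplicate, means of three independent experiments. Cisplatin positive control.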

[17] = Cytotoxicity against human JMAR cells after 72 hrs by MTS assay; format: functional, cell-based; in short: as §4
[18] = Cytotoxicity against human JHU011 cells after 72 hrs by MTS assay; format: functional, cell-based; settings: JHU011, 72 h; in short: as §3
[19] = Induction of cell cycle arrest in human JMAR cells assessed as accumulation at G2/M phase at 3 uM after 24 hrs by flow cytometry; format: functional
In short: (§5)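 Treated 24 h with 3.0 μM or DMSO vehicle. Cells trypsinized; 1×10⁶ washed in 0.9% NaCl and fixed 30 min at room temperature in cold 70% ethanol/0.9% NaCl. Stained with PI (50 μg/mL in PBS) 30 min, then DNase-free RNase (1 mg/mL) 30 min. Phase distribution (sub-G0, G0/G1, S, G2/M) by flow cytometry.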

[20] = Induction of cell cycle arrest in human MDA1986 cells assessed as accumulation at G2/M phase at 3 uM after 24 hrs by flow cytometry; format: functional; in short: as §5
[21] = Induction of cell cycle arrest in human UM-SCC2 cells assessed as accumulation at G2/M phase at 3 uM after 24 hrs by flow cytometry; format: functional; in short: as §5
[22] = Induction of cell cycle arrest in human JHU011 cells assessed as accumulation at G2/M phase at 3 uM after 24 hrs by flow cytometry; format: functional; in short: as §5

Chain of RAC-alpha serine/threonine-protein kinase (Homo sapiens) (P31749 whole entry): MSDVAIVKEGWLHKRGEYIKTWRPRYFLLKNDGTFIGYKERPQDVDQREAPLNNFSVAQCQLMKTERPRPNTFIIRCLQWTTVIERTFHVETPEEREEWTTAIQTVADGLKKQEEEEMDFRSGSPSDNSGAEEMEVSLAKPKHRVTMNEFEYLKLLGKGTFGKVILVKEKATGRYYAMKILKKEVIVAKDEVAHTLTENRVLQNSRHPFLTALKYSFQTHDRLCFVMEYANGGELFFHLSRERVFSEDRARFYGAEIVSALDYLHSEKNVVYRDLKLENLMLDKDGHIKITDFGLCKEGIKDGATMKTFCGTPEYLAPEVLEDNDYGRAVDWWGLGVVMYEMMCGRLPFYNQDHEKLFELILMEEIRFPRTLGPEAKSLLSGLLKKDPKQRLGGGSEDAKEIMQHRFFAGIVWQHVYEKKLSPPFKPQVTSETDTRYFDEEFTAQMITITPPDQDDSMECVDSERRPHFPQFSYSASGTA
T1 sequence (P27361 whole entry, looked up): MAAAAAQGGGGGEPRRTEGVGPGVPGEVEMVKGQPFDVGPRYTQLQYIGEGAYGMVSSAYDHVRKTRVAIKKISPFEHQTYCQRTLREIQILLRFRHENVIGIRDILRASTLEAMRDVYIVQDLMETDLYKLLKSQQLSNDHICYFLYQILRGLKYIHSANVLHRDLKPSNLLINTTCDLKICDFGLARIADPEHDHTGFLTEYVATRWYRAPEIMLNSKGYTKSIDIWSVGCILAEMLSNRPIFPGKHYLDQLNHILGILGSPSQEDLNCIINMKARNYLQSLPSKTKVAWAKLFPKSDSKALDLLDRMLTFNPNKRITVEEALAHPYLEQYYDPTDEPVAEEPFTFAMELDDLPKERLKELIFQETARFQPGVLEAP
T1 sequence (P28482 whole entry, looked up): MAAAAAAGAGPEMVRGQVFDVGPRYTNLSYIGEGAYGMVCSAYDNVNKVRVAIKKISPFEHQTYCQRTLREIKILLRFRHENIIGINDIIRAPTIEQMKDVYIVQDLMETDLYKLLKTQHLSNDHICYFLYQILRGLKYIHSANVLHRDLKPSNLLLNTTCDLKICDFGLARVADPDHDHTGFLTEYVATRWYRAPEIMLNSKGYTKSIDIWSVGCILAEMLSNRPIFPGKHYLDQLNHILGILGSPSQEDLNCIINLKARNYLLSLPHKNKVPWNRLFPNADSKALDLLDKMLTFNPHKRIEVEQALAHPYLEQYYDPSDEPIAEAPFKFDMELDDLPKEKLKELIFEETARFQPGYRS

inhibition [1]: Active | inhibition [2]: Active | inhibition [3]: Active | inhibition [4]: Active | inhibition [5]: inactive | inhibition [6]: inactive | inhibition [7]: inactive | inhibition [8]: Active | inhibition [9]: inactive | inhibition [10]: inactive | inhibition [11]: inactive | inhibition [12]: inactive
SMILES: CC1=C(CO)C(=O)O[C@@H]([C@@H](C)[C@H]2CC[C@H]3[C@@H]4C[C@H]5O[C@]56[C@@H](O)C=CC(=O)[C@]6(C)[C@H]4CC[C@]23C)C1 [WITHAFERIN A]
Activity (Homo sapiens [13]): inactive | Activity (Homo sapiens [14]): inactive | Activity (MDA1986): inactive | IC50 [15]: 500 nM | IC50 [16]: 800 nM | IC50 [17]: 2000 nM | IC50 [18]: 2200 nM | Activity [19]: 42% | Activity [20]: 49% | Activity [21]: 36% | Activity [22]: 34%
